Measurements: ChEMBL document CHEMBL1151962, “Identification of N,1,4,4-tetramethyl-8-{[4-(4-methylpiperazin-1-yl)phenyl]amino}-4,5-dihydro-1H-pyrazolo[4,3-h]quinazoline-3-carboxamide (PHA-848125), a potent, orally available cyclin dependent kinase inhibitor” (J Med Chem, 2009)
pIC50: −log10 of the molar value. ≈ marks a conversion by molar mass, not a printed value. Each block holds one compound with its values, some of them ahead of it. Calls of active or inactive are those of the source. No cut-off for these calls is given here.

Tests used:
[1] = target: T1, Cyclin-dependent kinase 2 (Homo sapiens, UniProt P24941); test: Inhibition of CDK2 in human A2780 cells assessed as reduction of hyperphosphorylated form of retinoblastoma protein at 3 uM relative to control; type: cell-based
Outline: (§1)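 A2780 human ovarian carcinoma cells (ECACC) were seeded at 25 000 cells/cm2 in RPMI 1640 pH 7.4 with 10% FBS and 2 mM L-glutamine, at 37 °C in 5% CO2. They were exposed 24 h later to 1 or 3 µM. Floating and adherent cells were harvested with trypsin/EDTA. Extracts were immunoblotted for hyper- and hypophosphorylated pRb and compared with untreated cells.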

[2] = target: T1, Cyclin-dependent kinase 2; test: Inhibition of CDK2 in human A2780 cells assessed as reduction of hyperphosphorylated form of retinoblastoma protein at 1 uM relative to control; type: cell-based; outline: as §1
[3] = target: T1, Cyclin-dependent kinase 2; test: Inhibition of CDK2 in human A2780 cells assessed as accumulation of hypophosphorylated form of retinoblastoma protein at 1 uM relative to control; type: cell-based; outline: as §1
[4] = target: T1, Cyclin-dependent kinase 2; test: Inhibition of CDK2 in human A2780 cells assessed as accumulation of hypophosphorylated form of retinoblastoma protein at 3 uM relative to control; type: cell-based; outline: as §1
A2780 [5] = test: Antitumor activity against human A2780 cells xenografted in nude mouse assessed as tumor growth inhibition at 30 mg/kg, po BID for 10 consecutive days; type: functional; design: scale not given: the % may be the effect or the level left
Outline: (§2)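 A2780 human ovarian xenografts were grown in nude mice. Compound was given orally at 20, 30 or 40 mg/kg twice daily for 10 consecutive days. The read-out was tumor growth inhibition.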

A2780 [6] = test: Inhibition of DNA synthesis in human A2780 cells assessed as decrease in […] incorporation at 1 uM after 24 hrs by flow cytometry; type: functional; design: scale not given: the % may be the effect or the level left
Outline: (§3)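 A2780 cells (ECACC) were seeded at 25 000 cells/cm² in RPMI 1640 pH 7.4 with 10% FBS, 2 mM L-glutamine and penicillin-streptomycin, at 37 °C and 5% CO2. After 24 h, cells were exposed to 1 μM compound for 24 h. Floating and trypsin/EDTA-detached cells were pooled and PBS-washed. Samples were split for flow cytometry and BrdU incorporation. Results are expressed versus untreated control cells.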

[7] = target: cAMP-dependent protein kinase catalytic subunit alpha (Homo sapiens, UniProt P17612); test: Inhibition of PKAalpha
[8] = target: Fibroblast growth factor receptor 1 (Homo sapiens, UniProt P11362); test: Inhibition of FGFR1
A2780 [9] = test: Effect on cell cycle progression in human A2780 cells assessed as decrease in accumulation at S phase at 1 uM after 24 hrs by flow cytometry; type: functional; design: scale not given: the % may be the effect or the level left; outline: as §3
[10] = target: Mast/stem cell growth factor receptor Kit (Homo sapiens, UniProt P10721); test: Inhibition of C-KIT
Sequence of Mast/stem cell growth factor receptor Kit (P10721 whole entry): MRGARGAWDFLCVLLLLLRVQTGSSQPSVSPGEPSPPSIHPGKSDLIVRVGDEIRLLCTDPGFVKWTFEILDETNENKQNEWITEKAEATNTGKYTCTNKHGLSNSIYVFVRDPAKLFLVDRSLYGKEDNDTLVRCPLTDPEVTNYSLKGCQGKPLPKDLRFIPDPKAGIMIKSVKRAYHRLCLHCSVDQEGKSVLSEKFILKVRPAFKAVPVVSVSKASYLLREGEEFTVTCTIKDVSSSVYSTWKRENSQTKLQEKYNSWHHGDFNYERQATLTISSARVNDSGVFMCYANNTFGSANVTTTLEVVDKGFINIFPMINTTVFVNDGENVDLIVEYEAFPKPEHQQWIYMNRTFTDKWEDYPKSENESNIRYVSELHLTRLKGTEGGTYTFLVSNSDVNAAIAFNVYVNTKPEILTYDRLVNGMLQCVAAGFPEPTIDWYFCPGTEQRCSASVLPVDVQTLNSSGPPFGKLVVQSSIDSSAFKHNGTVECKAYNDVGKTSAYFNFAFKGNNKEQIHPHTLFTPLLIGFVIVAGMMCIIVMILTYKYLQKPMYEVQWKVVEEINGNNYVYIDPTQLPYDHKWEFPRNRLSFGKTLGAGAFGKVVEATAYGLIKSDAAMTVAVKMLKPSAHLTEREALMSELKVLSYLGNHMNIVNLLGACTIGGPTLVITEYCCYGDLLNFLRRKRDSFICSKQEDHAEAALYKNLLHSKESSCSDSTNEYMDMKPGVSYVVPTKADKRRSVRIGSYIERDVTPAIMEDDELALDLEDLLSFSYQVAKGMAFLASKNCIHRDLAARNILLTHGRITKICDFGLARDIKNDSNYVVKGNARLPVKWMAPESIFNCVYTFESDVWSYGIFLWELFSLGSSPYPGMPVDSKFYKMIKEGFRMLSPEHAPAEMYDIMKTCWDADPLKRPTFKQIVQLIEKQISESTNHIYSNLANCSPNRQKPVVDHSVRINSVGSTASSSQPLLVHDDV

[11] = target: Protein kinase C beta type (Homo sapiens, UniProt P05771); test: Inhibition of PKCbeta
[12] = Inhibition of PDGFR
[13] = Inhibition of SULU1
[14] = target: Serine/threonine-protein kinase Nek6 (Homo sapiens, UniProt Q9HC98); test: Inhibition of NEK6
Insulin receptor = Insulin receptor (Homo sapiens, UniProt P06213); test: Inhibition of IR
A2780 [15] = test: Antiproliferative activity against human A2780 cells after 72 hrs by cell Titer_Glo assay; type: functional, cell-based; conditions: A2780, 72 h
Outline: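 A2780 cells were seeded at 10000–30000 cells/cm² in medium with 10% FCS. After 24 h they were treated with serial dilutions of compound, in two replicates. Cell amount was read by Cell Titer Glo 72 h after treatment. IC50 came from sigmoidal fitting.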

[16] = target: STE20-like serine/threonine-protein kinase (Homo sapiens, UniProt Q9H2G2); test: Inhibition of STLK2
Sequence of STE20-like serine/threonine-protein kinase (Q9H2G2 whole entry): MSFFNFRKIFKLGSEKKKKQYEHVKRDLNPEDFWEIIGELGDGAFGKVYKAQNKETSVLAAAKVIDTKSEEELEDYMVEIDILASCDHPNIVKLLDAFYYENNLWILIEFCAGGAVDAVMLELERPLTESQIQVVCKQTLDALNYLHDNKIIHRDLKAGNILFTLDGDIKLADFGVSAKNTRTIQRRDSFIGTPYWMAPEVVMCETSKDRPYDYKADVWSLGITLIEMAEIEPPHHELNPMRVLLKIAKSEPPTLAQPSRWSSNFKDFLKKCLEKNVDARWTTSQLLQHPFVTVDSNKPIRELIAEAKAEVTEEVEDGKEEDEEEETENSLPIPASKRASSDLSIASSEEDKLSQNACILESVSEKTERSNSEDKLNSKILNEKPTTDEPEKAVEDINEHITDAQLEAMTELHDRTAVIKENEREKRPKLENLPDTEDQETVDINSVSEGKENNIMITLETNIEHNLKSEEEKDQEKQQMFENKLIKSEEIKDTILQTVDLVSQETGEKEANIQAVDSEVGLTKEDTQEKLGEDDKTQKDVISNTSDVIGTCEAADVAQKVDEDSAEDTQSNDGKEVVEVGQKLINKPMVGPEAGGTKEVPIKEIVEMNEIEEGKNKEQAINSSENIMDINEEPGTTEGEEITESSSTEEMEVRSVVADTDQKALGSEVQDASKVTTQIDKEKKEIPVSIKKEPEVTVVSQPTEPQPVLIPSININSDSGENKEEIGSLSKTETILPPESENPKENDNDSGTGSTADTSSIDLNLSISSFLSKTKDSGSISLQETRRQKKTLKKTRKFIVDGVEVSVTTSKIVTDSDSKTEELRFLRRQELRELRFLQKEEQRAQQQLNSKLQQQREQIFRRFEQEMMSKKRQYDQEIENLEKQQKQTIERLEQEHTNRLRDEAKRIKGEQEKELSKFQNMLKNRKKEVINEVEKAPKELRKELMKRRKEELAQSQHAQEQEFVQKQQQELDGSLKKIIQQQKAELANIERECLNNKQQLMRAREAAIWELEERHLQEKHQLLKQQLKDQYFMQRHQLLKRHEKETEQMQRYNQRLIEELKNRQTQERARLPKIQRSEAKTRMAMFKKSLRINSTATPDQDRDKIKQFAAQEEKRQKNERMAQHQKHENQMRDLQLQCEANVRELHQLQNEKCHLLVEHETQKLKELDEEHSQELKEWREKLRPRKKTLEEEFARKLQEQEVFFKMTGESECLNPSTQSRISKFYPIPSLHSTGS

[17] = target: Vascular endothelial growth factor receptor 3 (Homo sapiens, UniProt P35916); test: Inhibition of VEGFR3
[18] = target: Mitogen-activated protein kinase 11 (Homo sapiens, UniProt Q15759); test: Inhibition of P38beta
Aurora kinase B = Aurora kinase B (Homo sapiens, UniProt Q96GD4); test: Inhibition of Aurora B
[19] = target: Mitogen-activated protein kinase 14 (Homo sapiens, UniProt Q16539); test: Inhibition of P38alpha
Sequence of Mitogen-activated protein kinase 14 (Q16539 whole entry): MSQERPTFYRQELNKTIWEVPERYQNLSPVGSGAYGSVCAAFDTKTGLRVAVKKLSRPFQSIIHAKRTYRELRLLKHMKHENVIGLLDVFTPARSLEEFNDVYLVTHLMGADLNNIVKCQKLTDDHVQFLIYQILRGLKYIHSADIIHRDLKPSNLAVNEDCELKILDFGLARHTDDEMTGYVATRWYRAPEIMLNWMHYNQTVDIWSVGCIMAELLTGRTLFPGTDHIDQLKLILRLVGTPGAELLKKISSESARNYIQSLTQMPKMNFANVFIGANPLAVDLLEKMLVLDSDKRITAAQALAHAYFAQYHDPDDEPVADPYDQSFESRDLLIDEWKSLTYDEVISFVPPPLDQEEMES

[20] = target: Cell division cycle 7-related protein kinase (Homo sapiens, UniProt O00311); test: Inhibition of CDC7
[21] = target: Vascular endothelial growth factor receptor 2 (Homo sapiens, UniProt P35968); test: Inhibition of VEGFR2
[22] = Inhibition of CK2
[23] = Solubility at pH 7; type: physicochemical; conditions: buffer
[24] = target: Mitogen-activated protein kinase 1 (Homo sapiens, UniProt P28482); test: Inhibition of ERK2
Sequence of Mitogen-activated protein kinase 1 (P28482 whole entry): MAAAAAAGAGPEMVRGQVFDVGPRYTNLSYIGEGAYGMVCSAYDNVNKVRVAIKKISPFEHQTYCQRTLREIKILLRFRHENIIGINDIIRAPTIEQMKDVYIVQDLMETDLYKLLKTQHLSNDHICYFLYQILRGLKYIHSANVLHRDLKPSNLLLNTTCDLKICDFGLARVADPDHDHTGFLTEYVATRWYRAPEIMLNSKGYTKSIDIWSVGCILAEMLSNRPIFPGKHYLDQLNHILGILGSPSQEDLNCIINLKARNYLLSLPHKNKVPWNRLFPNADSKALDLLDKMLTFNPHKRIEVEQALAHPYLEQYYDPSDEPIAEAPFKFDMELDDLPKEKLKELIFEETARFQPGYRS

[25] = target: Insulin-like growth factor 1 receptor (Homo sapiens, UniProt P08069); test: Inhibition of IGF1R
A2780 [26] = test: Effect on cell cycle progression in human A2780 cells assessed as increase in accumulation at […] phase at 1 uM after 24 hrs by flow cytometry; type: functional; outline: as §3
[27] = Inhibition of NIM
[28] = target: Serine/threonine-protein kinase PLK1 (Homo sapiens, UniProt P53350); test: Inhibition of PLK1
[29] = target: Serine/threonine-protein kinase Chk1 (Homo sapiens, UniProt O14757); test: Inhibition of CHK1
[30] = target: Glycogen synthase kinase-3 beta (Homo sapiens, UniProt P49841); test: Inhibition of GSK3-beta
Sequence of Glycogen synthase kinase-3 beta (P49841 whole entry): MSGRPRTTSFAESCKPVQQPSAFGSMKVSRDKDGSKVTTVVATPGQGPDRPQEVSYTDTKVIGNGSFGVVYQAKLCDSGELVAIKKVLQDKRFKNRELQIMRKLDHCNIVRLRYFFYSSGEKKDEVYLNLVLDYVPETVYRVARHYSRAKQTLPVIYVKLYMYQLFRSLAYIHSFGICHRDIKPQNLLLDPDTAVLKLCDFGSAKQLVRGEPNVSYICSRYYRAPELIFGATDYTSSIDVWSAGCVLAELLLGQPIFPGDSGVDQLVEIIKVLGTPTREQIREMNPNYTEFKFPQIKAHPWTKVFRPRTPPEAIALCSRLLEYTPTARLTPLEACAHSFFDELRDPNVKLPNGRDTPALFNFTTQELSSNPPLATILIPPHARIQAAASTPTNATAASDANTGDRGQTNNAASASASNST

[31] = target: Inhibitor of nuclear factor kappa-B kinase subunit epsilon (Homo sapiens, UniProt Q14164); test: Inhibition of IKKi
Sequence of Inhibitor of nuclear factor kappa-B kinase subunit epsilon (Q14164 whole entry): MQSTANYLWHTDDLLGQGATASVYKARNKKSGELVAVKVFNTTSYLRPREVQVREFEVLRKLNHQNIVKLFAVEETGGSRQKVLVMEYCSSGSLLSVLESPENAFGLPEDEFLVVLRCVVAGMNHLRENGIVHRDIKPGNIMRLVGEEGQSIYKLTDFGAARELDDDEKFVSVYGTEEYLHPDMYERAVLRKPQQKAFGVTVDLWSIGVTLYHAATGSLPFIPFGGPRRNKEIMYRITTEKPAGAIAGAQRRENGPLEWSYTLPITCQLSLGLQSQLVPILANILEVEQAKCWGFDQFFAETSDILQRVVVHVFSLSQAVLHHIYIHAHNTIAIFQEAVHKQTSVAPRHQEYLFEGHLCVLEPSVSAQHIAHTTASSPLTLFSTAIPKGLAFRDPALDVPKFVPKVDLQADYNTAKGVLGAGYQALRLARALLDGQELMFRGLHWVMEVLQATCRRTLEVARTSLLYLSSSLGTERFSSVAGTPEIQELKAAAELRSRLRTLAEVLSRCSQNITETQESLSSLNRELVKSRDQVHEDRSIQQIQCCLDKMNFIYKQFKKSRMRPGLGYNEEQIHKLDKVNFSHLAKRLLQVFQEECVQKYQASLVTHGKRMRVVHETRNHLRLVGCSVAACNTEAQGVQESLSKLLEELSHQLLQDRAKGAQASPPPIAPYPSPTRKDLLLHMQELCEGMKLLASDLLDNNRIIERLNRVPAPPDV

A2780 [32] = test: Effect on cell cycle progression in human A2780 cells assessed as decrease in accumulation at G2/M phase at 1 uM after 24 hrs by flow cytometry; type: functional; design: scale not given: the % may be the effect or the level left; outline: as §3
[33] = target: RAC-alpha serine/threonine-protein kinase (Homo sapiens, UniProt P31749); test: Inhibition of AKT1
[34] = target: Inhibitor of nuclear factor kappa-B kinase subunit beta (Homo sapiens, UniProt O14920); test: Inhibition of IKK2
[35] = target: Tyrosine-protein kinase Lyn (Homo sapiens, UniProt P07948); test: Inhibition of LYN
Aurora kinase A = target: T2, Aurora kinase A (Homo sapiens, UniProt O14965); test: Inhibition of Aurora A
T2 sequence (O14965 whole entry): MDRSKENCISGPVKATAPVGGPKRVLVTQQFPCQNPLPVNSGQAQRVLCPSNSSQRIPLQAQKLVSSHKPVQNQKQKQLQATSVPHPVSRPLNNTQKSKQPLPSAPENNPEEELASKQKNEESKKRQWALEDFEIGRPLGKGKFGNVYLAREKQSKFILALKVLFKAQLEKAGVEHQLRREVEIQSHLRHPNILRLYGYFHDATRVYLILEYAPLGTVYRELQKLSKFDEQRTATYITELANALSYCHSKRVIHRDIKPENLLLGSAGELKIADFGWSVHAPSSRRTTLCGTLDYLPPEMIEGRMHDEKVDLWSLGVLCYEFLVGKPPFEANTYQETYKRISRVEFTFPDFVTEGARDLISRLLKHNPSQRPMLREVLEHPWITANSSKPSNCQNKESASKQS

A2780 [36] = test: Antitumor activity against human A2780 cells xenografted in nude mouse assessed as tumor growth inhibition at 20 mg/kg, po BID for 10 consecutive days; type: functional; design: scale not given: the % may be the effect or the level left; outline: as §2
[37] = target: Tyrosine-protein kinase ZAP-70 (Homo sapiens, UniProt P43403); test: Inhibition of ZAP-70
[38] = target: Cyclin-dependent kinase 1/cyclin B1 (Homo sapiens, UniProt P06493); test: Inhibition of CDK1/Cyclin B
Outline: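 Biochemical kinase-panel assay against the CDK1/cyclin B complex; IC50 in μM, reported as the mean of two or more experiments.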

[39] = target: Proto-oncogene tyrosine-protein kinase receptor Ret (Homo sapiens, UniProt P07949); test: Inhibition of RET
[40] = target: Serine/threonine-protein kinase PAK 4 (Homo sapiens, UniProt O96013); test: Inhibition of PAK4
A2780 [41] = test: Antitumor activity against human A2780 cells xenografted in nude mouse assessed as tumor growth inhibition at 40 mg/kg, po BID for 10 consecutive days; type: functional; design: scale not given: the % may be the effect or the level left; outline: as §2
[42] = target: MAP kinase-activated protein kinase 2 (Homo sapiens, UniProt P49137); test: Inhibition of MAPKAPK2
Sequence of MAP kinase-activated protein kinase 2 (P49137 whole entry): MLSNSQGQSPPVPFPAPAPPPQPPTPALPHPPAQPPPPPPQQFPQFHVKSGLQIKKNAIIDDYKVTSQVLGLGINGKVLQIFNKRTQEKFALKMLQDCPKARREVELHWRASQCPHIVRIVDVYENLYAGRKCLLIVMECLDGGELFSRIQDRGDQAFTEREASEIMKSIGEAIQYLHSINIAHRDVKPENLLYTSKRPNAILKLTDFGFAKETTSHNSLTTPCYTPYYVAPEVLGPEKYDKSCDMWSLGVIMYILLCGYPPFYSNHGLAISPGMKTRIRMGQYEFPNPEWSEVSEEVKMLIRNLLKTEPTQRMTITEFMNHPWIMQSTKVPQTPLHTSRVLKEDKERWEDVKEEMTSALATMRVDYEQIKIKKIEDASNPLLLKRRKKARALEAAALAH

[43] = target: 3-phosphoinositide-dependent protein kinase 1 (Homo sapiens, UniProt O15530); test: Inhibition of PDK1
[44] = target: T1, Cyclin-dependent kinase 2; test: Inhibition of CDK2/Cyclin A
Cytochrome P450 3A4 = Cytochrome P450 3A4 (Homo sapiens, UniProt P08684); test: Inhibition of human CYP3A4 assessed as compound remaining by LC/MS/MS analysis; type: ADME; design: concentration or dose not given beside the values
Sequence of Cytochrome P450 3A4 (P08684 whole entry): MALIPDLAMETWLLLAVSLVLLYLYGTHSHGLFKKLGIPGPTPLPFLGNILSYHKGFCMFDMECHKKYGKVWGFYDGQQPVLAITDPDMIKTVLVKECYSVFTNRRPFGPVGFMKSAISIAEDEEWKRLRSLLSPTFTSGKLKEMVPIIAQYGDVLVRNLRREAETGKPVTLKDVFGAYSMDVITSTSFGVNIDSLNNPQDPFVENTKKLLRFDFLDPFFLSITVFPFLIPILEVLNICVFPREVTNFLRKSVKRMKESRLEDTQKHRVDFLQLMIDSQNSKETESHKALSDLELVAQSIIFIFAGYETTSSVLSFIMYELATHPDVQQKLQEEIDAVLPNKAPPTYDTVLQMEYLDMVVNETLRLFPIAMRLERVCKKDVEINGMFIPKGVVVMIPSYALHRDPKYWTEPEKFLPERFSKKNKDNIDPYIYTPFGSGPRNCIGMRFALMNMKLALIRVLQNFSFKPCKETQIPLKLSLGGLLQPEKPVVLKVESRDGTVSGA

[45] = Solubility in 5% dextrose; type: physicochemical
Homo sapiens = organism: Homo sapiens; test: Protein binding in human plasma; conditions: read-out: PPB (converted)

Compound: CNC(=O)c1nn(C)c2c1C(C)(C)Cc1cnc(Nc3ccc(N4CCN(C)CC4)cc3)nc1-2
Activity [1]: Active | Activity [2]: Active | Activity [3]: Active | Activity [4]: Active

Compound: CNC(=O)c1nn(C)c2c1C(C)(C)Cc1cnc(Nc3ccc(N4CCN(C)CC4)cc3)nc1-2 [MILCICLIB]
Activity (A2780 [5]): 76% | Activity (A2780 [6]): 75% | pIC50 [7]: < 5.00 | pIC50 [8]: 5.92 | Activity (A2780 [9]): 68% | pIC50 [10]: 6.18 | pIC50 [11]: < 5.00 | pIC50 [12]: 6.24 | pIC50 [13]: 5.54 | pIC50 [14]: 5.97 | pIC50 (Insulin receptor): < 5.00 | pIC50 (A2780 [15]): 6.70 | pIC50 [16]: < 5.00 | pIC50 [17]: 6.04 | pIC50 [18]: < 5.00 | pIC50 (Aurora kinase B): 5.38 | pIC50 [19]: < 5.00 | pIC50 [20]: < 5.00 | pIC50 [21]: < 5.00 | pIC50 [22]: < 5.00 | solubility [23]: 191 µM (≈ 88 µg/mL) | pIC50 [24]: < 5.00 | pIC50 [25]: < 5.00 | Activity (A2780 [26]): 49% | pIC50 [27]: 5.93 | pIC50 [28]: < 5.00 | pIC50 [29]: < 5.00 | pIC50 [30]: < 5.00 | pIC50 [31]: < 5.00 | Activity (A2780 [32]): 40% | pIC50 [33]: < 5.00 | pIC50 [34]: < 5.00 | pIC50 [35]: < 5.00 | pIC50 (Aurora kinase A): 5.98 | Activity (A2780 [36]): 53% | pIC50 [37]: < 5.00 | pIC50 [38]: 6.40 | pIC50 [39]: 5.71 | pIC50 [40]: < 5.00 | Activity (A2780 [41]): 91% | pIC50 [42]: < 5.00 | pIC50 [43]: < 5.00

Next, values leading:

pIC50 (A2780 [15]): 6.30 | solubility [23]: 193 µM (≈ 81 µg/mL) | pIC50 (Aurora kinase A): 5.53 | pIC50 [44]: 7.08
Compound: CNC(=O)c1nn(C)c2c1C(C)(C)Cc1cnc(Nc3cccc(CN(C)C)c3)nc1-2

pIC50 (A2780 [15]): 6.92 | solubility [23]: 10 µM (≈ 4.05 µg/mL) | pIC50 (Aurora kinase A): 7.29 | pIC50 [44]: 7.85
Compound: Cn1nc(C(N)=O)c2c1-c1nc(Nc3ccc(N4CCOCC4)cc3)ncc1CC2

Activity (Cytochrome P450 3A4): 82% | solubility [45]: 3400 µg/mL | fraction unbound (Homo sapiens): 0.01
Compound: CN1CCN(c2ccc(Nc3ncc4c(n3)-c3c(c(C(N)=O)nn3C)C(C)(C)C4)cc2)CC1.Cl
